Data set [1] concerns Human immunodeficiency virus 1. Nature of the data set: Antiviral activity against HIV1 LAI in human PBM cells. It counts as functional, organism-based. The following applies: Human immunodeficiency virus 1, LAI, PBMC. In a few lines:
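HIV-1 LAI added to PHA-stimulated (3-day) primary human PBM cells 1 h before drugs; medium with recombinant IL-2 (26.5 units/ml); drugs alone or combined at fixed ratios (10:1, 3:1, 25:1, 100:1); 5 days culture; supernatant virus pelleted by centrifugation, RT activity measured radiometrically; combination index with confidence intervals by computer algorithm.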

Data set [2] deals with CCRF-CEM. Description: Reduction in [3H]dexelvucitabine triphosphate in human CEM cells per 10^6 cells at 33.3 uM. The data set is classed as functional. In a few lines:
(§1)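 CEM or PHA-stimulated primary human PBM cells (2 x 10^6 per point) given 10 µM [3H]DFC plus unlabeled 3TC at 1, 33.3 or 100 µM for 4 h, in triplicate; 60% methanol extracts resolved by ion-pairing reverse-phase C18 HPLC; metabolites (TP, DP-choline) quantified by scintillation counting as pmol/10^6 cells.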

Data set [3] relates to CCRF-CEM. Description: Reduction in [3H]dexelvucitabine triphosphate in human CEM cells per 10^6 cells at 100 uM. It counts as functional. In a few lines: as §1
Data set [4] concerns CCRF-CEM. Nature of the data set: (§2) Reduction in dexelvucitabine diphosphate choline level in human CEM cells at 1 uM. The data set is classed as functional. Also on record: scale not given: the % may be the effect or the level left. In a few lines:
as §1

Data set [5] concerns CCRF-CEM. Description: Reduction in dexelvucitabine diphosphate choline level in human CEM cells at 33.3 uM. The data set is classed as functional. Also on record: scale not given: the % may be the effect or the level left. The gist of the method: as §1
The test system of data set [6] is CCRF-CEM. Nature of the data set: Reduction in dexelvucitabine diphosphate choline level in human CEM cells at 100 uM. The data set is classed as functional. The arrangement: scale not given: the % may be the effect or the level left. The gist of the method:
as §1

For data set [7], the system named is PBMC. Description: Reduction in dexelvucitabine diphosphate choline level in human PBMC at 33.3 uM. The data set is classed as functional. Also on record: scale not given: the % may be the effect or the level left. In a few lines:
as §1

In data set [8] the test system is PBMC. Nature of the data set: Reduction in dexelvucitabine diphosphate choline level in human PBMC at 100 uM. The data set is classed as functional. The arrangement: scale not given: the % may be the effect or the level left. In a few lines:
as §1

For data set [9], the system named is CCRF-CEM. Described as §2. The arrangement: scale not given: the % may be the effect or the level left. The data set is classed as functional. In a few lines: as §1
The source holds these as a separate data set.

For data set [10], the system named is PBMC. Nature of the data set: Reduction in dexelvucitabine diphosphate choline level in human PBMC at 1 uM. The data set is classed as functional. Also on record: scale not given: the % may be the effect or the level left. The gist of the method: as §1
Data set [11] has as its system PBMC. Description: Reduction in dexelvucitabine diphosphate choline level in PHA-stimulated human PBMC at 1 uM. It counts as functional, cell-based. In a few lines: (§3)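 Competition assay in triplicate in CEM and PHA-stimulated PBM cells (2 x 10^6 per point). Cells received 10 µM [3H]3TC plus unlabeled DFC, or 10 µM [3H]DFC plus unlabeled 3TC, with the unlabeled drug at 1, 33.3 or 100 µM, for 4 h. After cold-PBS washes, 60% methanol extracts were separated by ion-pair reverse-phase HPLC. Labeled metabolites, including TP and DP-choline, were quantified by scintillation counting against radiolabel alone.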

In data set [12] the test system is CCRF-CEM. Description: Reduction in [3H]dexelvucitabine triphosphate in human CEM cells at 1 uM. The data set is classed as functional, cell-based. In a few lines: as §3
The test system of data set [13] is CCRF-CEM. Nature of the data set: Drug level in human CEM cells per 10^6 cells at 10 uM after 4 hrs. The data set is classed as ADME, cell-based. In a few lines:
(§4)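 CEM cells or PBM cells stimulated 3 days with PHA, 2 x 10^6 cells per time point, were given 10 µM [3H]DFC or [3H]3TC for 4 h. Cells were washed three times in cold PBS and counted, with viability checked by trypan blue. Metabolites were extracted overnight in 60% methanol and resolved by ion-pair C18 HPLC (ammonium acetate/TBAP pH 7.0, 0–50% methanol), then radioactivity was counted. LOD was about 0.01 pmol/10^6 cells.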

The test system of data set [14] is PBMC. Description: Drug level in human PBMC per 10^6 cells at 10 uM after 4 hrs. It counts as ADME, cell-based. The gist of the method: as §4
Data set [15] concerns CCRF-CEM. Description: Reduction of Lamivudine triphosphate level at 100 uM in human CEM cells. It counts as functional. Also on record: scale not given: the % may be the effect or the level left. In a few lines: (§5)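 CEM or PHA-stimulated primary human PBM cells (2 x 10^6 per point) given 10 µM [3H]3TC plus unlabeled competitor at 1, 33.3 or 100 µM for 4 h, in triplicate; cells washed in cold PBS, extracted overnight in 60% methanol; metabolites separated by ion-pairing reverse-phase C18 HPLC (ammonium acetate/TBAP pH 7.0, methanol gradient); radioactivity counted; detection limit about 0.01 pmol/10^6 cells.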

Data set [16] relates to PBMC. Nature of the data set: Reduction of Lamivudine triphosphate level at 100 uM in human PBMC. The data set is classed as functional. The arrangement: scale not given: the % may be the effect or the level left. The gist of the method:
as §5

Data set [17] relates to CCRF-CEM. Description: Reduction in Lamivudine metabolite level in human CEM cells at 1 uM. It counts as functional, cell-based. In a few lines:
as §3

In data set [18] the test system is CCRF-CEM. Nature of the data set: Reduction in Lamivudine metabolite level in human CEM cells at 33.3 uM. It counts as functional. The arrangement: scale not given: the % may be the effect or the level left. In a few lines: as §5
For data set [19], the system named is CCRF-CEM. Nature of the data set: Reduction in Lamivudine metabolite level in human CEM cells at 100 uM. Also on record: scale not given: the % may be the effect or the level left. It counts as functional. The gist of the method:
as §5

The subject of data set [20] is CCRF-CEM. Nature of the data set: Reduction in Lamivudine diphosphate choline level in human CEM cells. It counts as functional, cell-based. The gist of the method:
as §3

The source made the active and inactive calls. The rule behind the calls is not given here.

On to `Nc1ccn([C@@H]2CS[C@H](CO)O2)c(=O)n1` (single isomer, unassigned) [LAMIVUDINE], for which the midpoint of the response in data set [1], the EC50, lay at 26 nM. Also, in data set [1], the EC90 (as a rule, the point of the concentration-response curve where the effect stands at 90%) stood at 120 nM. The Activity was 0.67 pmol in [2]; 0.41 pmol in data set [3]; 74% in data set [4]; 83% in data set [5]; 92% in [6]; 83% in [7]. Moreover, the values for the Activity in data set [8], in data set [9] and in data set [10] were 92%, 74% and 48%, respectively. For the same compound, the result in data set [11] was Active. Moreover, the outcome in data set [12] was inactive.

For `Nc1ccn([C@@H]2CS[C@H](COP(=O)(O)OP(=O)(O)OP(=O)(O)O)O2)c(=O)n1` [LAMIVUDINE TRIPHOSPHATE], the Drug uptake came out at 5.7 pmol in [13] and 2.01 pmol in data set [14].

With `Nc1nc(=O)n([C@H]2C=C[C@@H](CO)O2)cc1F` [DEXELVUCITABINE], the response in data set [1] was half-maximal at 75 nM (EC50). Further, the concentration for an effect of 90% (EC90) in data set [1] turned out to be 230 nM. In addition, the Activity in data set [15] worked out at 25%; in data set [16], 46%; in data set [18], 10%; in data set [19] it was 13%. Further, the outcome in data set [17] and in [20] was inactive.

The record behind these values is ChEMBL document CHEMBL1143843, “Antiviral and cellular metabolism interactions between Dexelvucitabine and lamivudine” (Antimicrob Agents Chemother, 2007).
